Consider two molecules from ChEMBL document CHEMBL4411315, “Discovery of Novel Dual Histone Deacetylase and Mammalian Target of Rapamycin Target Inhibitors as a Promising Strategy for Cancer Therapy” (J Med Chem, 2019).

Series [1] deals with T1, Serine/threonine-protein kinase mTOR (Homo sapiens, UniProt P42345). Nature of the series: Inhibition of recombinant N-terminal FLAG-tagged human mTOR (1362 to end residues) using ULight-4E-BP1 (Thr37/46) peptide as substrate after 1 hr by fluorescence assay. The gist of the method: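 mTOR enzyme, ATP, compound and ULight-4E-BP1 (Thr37/46) peptide in kinase buffer were incubated 1 h at room temperature. EDTA quench plus Eu-anti-phospho-4E-BP1 antibody was added and equilibrated 1 h. TR-FRET was read at excitation 320 or 340 nm and emission 665 nm. Curves were fitted, and values are means of at least two experiments.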

For a further series, the target named is Histone deacetylase 3 (Homo sapiens, UniProt O15379). Nature of the series: Inhibition of recombinant full length HDAC3 (unknown origin) using Ac-peptide-AMC as substrate preincubated for 15 mins followed by substrate addition and measured after 1 hr by fluorescence assay.
Sequence of Histone deacetylase 3 (O15379 whole entry): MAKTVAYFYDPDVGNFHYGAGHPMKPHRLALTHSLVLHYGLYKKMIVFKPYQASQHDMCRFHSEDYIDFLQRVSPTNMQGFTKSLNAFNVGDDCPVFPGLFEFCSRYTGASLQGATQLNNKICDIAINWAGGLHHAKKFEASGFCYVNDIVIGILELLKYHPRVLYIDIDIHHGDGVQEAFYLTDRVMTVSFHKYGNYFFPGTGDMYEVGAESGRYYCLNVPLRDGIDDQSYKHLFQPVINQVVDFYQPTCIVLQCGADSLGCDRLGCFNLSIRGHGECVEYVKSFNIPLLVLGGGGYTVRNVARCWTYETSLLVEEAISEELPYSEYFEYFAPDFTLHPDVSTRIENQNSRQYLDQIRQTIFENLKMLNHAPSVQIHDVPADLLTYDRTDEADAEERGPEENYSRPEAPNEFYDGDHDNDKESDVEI
In a further series the target is Histone deacetylase 1 (Homo sapiens, UniProt Q13547). Description: Inhibition of recombinant full length HDAC1 (unknown origin) using Ac-peptide-AMC as substrate preincubated for 15 mins followed by substrate addition and measured after 1 hr by fluorescence assay.
Sequence of Histone deacetylase 1 (Q13547 whole entry): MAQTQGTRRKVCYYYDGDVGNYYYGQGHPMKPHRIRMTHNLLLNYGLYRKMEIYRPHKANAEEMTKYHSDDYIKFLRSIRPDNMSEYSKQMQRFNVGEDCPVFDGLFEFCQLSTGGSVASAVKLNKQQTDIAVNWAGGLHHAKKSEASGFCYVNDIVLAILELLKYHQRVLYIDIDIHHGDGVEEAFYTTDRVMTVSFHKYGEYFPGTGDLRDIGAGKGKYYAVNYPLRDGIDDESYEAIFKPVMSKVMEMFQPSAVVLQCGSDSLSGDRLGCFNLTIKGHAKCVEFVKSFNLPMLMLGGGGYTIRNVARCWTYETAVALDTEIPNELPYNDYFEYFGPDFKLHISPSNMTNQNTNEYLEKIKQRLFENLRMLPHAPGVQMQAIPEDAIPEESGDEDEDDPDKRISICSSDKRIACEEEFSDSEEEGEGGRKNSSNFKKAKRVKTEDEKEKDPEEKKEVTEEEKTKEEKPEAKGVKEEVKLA
A further series has as its target Histone deacetylase 8 (Homo sapiens, UniProt Q9BY41). Description: Inhibition of recombinant full length C-terminal His-tagged human HDAC8 expressed in baculovirus expression system using Ac-peptide-AMC as substrate preincubated for 15 mins followed by substrate addition and measured after 1 hr by fluorescence assay.
Series [2] concerns MM1.S. Nature of the series: Antiproliferative activity against human MM1S cells after 72 hrs by MTT assay. In kind it is functional, cell-based. A general note: Tetrazolium dyes change colour on reduction, which living cells bring about.
The subject of a further series is Raji. Nature of the series: Antiproliferative activity against human Raji cells after 72 hrs by MTT assay. In kind it is functional, cell-based. The gist of the method: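 Log-phase cells were plated at 10000-15000 per well and exposed to serial concentrations after 24 h for 72 h. Read-out was MTT for 1-3 h, then 20% SDS overnight and absorbance at 570 nm. IC50 was calculated from growth versus untreated control, as mean ± SEM of at least three independent experiments.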

Another series concerns HCT-116. Nature of the series: Antiproliferative activity against human HCT116 cells after 72 hrs by MTT assay. In kind it is functional, cell-based. The note with it: HCT-116, 72 h.
The target in series [3] is PI3-kinase p110-alpha/p85-alpha (Homo sapiens) (UniProt P27986+P42336). Description: Inhibition of recombinant human full length N-terminal His-tagged/untagged p110alpha/p85alpha expressed in baculovirus expression system at 500 nM using PIP2 as substrate after 1 hr by Kinase-Glo reagent-based assay relative to control. Background: In Kinase-Glo more light means more ATP remaining.

The target of series [4] is Protein deacetylase HDAC6 (Homo sapiens, UniProt Q9UBN7). Nature of the series: Inhibition of recombinant full length HDAC6 (unknown origin) using Ac-peptide-AMC as substrate preincubated for 15 mins followed by substrate addition and measured after 1 hr by fluorescence assay.
Sequence of Protein deacetylase HDAC6 (Q9UBN7 whole entry): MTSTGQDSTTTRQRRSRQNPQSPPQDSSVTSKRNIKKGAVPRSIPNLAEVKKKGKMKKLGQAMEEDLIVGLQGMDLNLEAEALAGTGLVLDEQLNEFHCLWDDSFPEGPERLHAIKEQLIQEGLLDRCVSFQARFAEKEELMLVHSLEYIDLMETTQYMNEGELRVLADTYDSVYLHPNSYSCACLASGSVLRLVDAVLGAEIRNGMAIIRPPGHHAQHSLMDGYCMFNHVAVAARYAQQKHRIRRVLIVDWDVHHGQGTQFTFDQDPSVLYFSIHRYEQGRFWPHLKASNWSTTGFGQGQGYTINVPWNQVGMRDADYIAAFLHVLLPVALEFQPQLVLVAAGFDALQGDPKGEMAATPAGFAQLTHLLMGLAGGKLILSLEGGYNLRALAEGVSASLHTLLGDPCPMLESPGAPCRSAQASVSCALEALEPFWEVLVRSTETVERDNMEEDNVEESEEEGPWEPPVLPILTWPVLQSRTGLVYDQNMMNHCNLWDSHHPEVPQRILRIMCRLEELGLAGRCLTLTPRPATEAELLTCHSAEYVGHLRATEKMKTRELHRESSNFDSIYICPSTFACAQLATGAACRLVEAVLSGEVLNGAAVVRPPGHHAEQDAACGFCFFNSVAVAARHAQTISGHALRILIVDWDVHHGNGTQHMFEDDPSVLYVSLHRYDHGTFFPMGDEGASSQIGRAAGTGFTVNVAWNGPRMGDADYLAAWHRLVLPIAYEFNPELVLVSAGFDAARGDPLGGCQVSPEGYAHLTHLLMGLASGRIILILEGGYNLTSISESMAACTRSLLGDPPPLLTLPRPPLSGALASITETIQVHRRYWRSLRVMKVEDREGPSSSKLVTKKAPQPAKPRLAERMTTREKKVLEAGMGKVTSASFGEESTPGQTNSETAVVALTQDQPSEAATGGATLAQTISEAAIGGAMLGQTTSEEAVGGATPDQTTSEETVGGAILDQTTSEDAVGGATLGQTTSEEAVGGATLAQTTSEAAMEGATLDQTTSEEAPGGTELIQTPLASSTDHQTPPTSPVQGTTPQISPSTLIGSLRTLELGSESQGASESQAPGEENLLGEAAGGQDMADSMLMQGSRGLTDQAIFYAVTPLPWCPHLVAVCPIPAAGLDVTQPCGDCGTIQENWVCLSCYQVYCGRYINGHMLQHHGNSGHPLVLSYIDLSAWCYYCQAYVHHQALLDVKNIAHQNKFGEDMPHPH
Series [5] concerns the target Polyamine deacetylase HDAC10 (Homo sapiens, UniProt Q969S8). Description: Inhibition of recombinant full length N-terminal FLAG-tagged human HDAC10 expressed in baculovirus infected sf9 cells using Ac-peptide-AMC as substrate preincubated for 15 mins followed by substrate addition and measured after 1 hr by fluorescence assay.
The next series addresses Histone deacetylase 2 (Homo sapiens, UniProt Q92769). Description: Inhibition of recombinant full length human HDAC2 expressed in baculovirus expression system using Ac-peptide-AMC as substrate preincubated for 15 mins followed by substrate addition and measured after 1 hr by fluorescence assay.
For series [6], the target named is T1, Serine/threonine-protein kinase mTOR. Nature of the series: Inhibition of recombinant N-terminal FLAG-tagged human mTOR (1362 to end residues) at 500 nM using ULight-4E-BP1 (Thr37/46) peptide as substrate after 1 hr by fluorescence assay relative to control.
Another series deals with MCF7. Nature of the series: Antiproliferative activity against human MCF7 cells after 72 hrs by MTT assay. In kind it is functional, cell-based. The note with it: MCF7, 72 h.
The test system of series [7] is MV4-11. Description: Induction of apoptosis in human MV4-11 cells assessed as early apoptotic cells at 1 uM after 48 hrs in presence of 0.3 uM RAPA by Annexin V-FITC/propidium iodide staining-based flow cytometric analysis (reference value: 10.7%). In kind it is functional. On the technique in general: Flow cytometry measures light scatter and fluorescence of single cells or particles in a stream.

The test system of series [8] is MM1.S. Description: Induction of apoptosis in human MM1S cells assessed as early apoptotic cells at 1 uM after 48 hrs by Annexin V-FITC/propidium iodide staining-based flow cytometric analysis (reference value: 0.38%). In kind it is functional.
For series [9], the system named is MM1.S. Nature of the series: Induction of apoptosis in human MM1S cells assessed as early apoptotic cells at 1 uM after 48 hrs in presence of 0.3 uM RAPA by Annexin V-FITC/propidium iodide staining-based flow cytometric analysis (reference value: 0.38%). In kind it is functional.
The test system of series [10] is MM1.S. Description: Induction of apoptosis in human MM1S cells assessed as late apoptotic cells at 1 uM after 48 hrs by Annexin V-FITC/propidium iodide staining-based flow cytometric analysis (reference value: 0.42%). In kind it is functional.
Series [11] has as its system MM1.S. Nature of the series: Induction of apoptosis in human MM1S cells assessed as necrotic cells at 1 uM after 48 hrs by Annexin V-FITC/propidium iodide staining-based flow cytometric analysis (reference value: 0.32%). In kind it is functional.
Series [12] concerns MV4-11. Nature of the series: Induction of apoptosis in human MV4-11 cells assessed as viable cells at 1 uM after 48 hrs in presence of 0.3 uM RAPA by Annexin V-FITC/propidium iodide staining-based flow cytometric analysis (reference value: 84.1%). In kind it is functional.
Series [13] concerns MV4-11. Description: Induction of apoptosis in human MV4-11 cells assessed as late apoptotic cells at 1 uM after 48 hrs by Annexin V-FITC/propidium iodide staining-based flow cytometric analysis (reference value: 5.03%). In kind it is functional.
In series [14] the test system is MM1.S. Description: Induction of apoptosis in human MM1S cells assessed as viable cells at 1 uM after 48 hrs in presence of 0.3 uM RAPA by Annexin V-FITC/propidium iodide staining-based flow cytometric analysis (reference value: 98.9%). In kind it is functional.
Series [15] has as its system MV4-11. Nature of the series: Induction of apoptosis in human MV4-11 cells assessed as viable cells at 1 uM after 48 hrs by Annexin V-FITC/propidium iodide staining-based flow cytometric analysis (reference value: 84.1%). In kind it is functional.
Series [16] deals with MV4-11. Description: Induction of apoptosis in human MV4-11 cells assessed as early apoptotic cells at 1 uM after 48 hrs by Annexin V-FITC/propidium iodide staining-based flow cytometric analysis (reference value: 10.7%). In kind it is functional.
The subject of series [17] is MM1.S. Description: Induction of apoptosis in human MM1S cells assessed as late apoptotic cells at 1 uM after 48 hrs in presence of 0.3 uM RAPA by Annexin V-FITC/propidium iodide staining-based flow cytometric analysis (reference value: 0.42%). In kind it is functional.
Series [18] relates to MM1.S. Nature of the series: Induction of apoptosis in human MM1S cells assessed as necrotic cells at 1 uM after 48 hrs in presence of 0.3 uM RAPA by Annexin V-FITC/propidium iodide staining-based flow cytometric analysis (reference value: 0.32%). In kind it is functional.
In series [19] the test system is MV4-11. Description: Induction of apoptosis in human MV4-11 cells assessed as late apoptotic cells at 1 uM after 48 hrs in presence of 0.3 uM RAPA by Annexin V-FITC/propidium iodide staining-based flow cytometric analysis (reference value: 5.03%). In kind it is functional.
Series [20] can be described thus: Toxicity against NOD/SCID mouse xenografted with human MM1S cells assessed as mouse survival at 50 mg/kg, po qd administered for 10 days. The following applies: in vivo, 240 h. In kind it is organism-based. The gist of the method: (§1)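 MM1S s.c. xenograft: 10^7 cells in serum-free RPMI 1640, right flank, female NOD/SCID mice aged 5-6 weeks, randomised at 100-200 mm3 (n=6 per group). Oral daily dosing used physiological saline with 2.5% DMSO and 10% cyclodextrin, pH 9; the combination was given as a suspension. Caliper measurements were taken every 2 days. Survivors were counted.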

The test system of series [21] is MM1.S. Description: Induction of apoptosis in human MM1S cells assessed as viable cells at 1 uM after 48 hrs by Annexin V-FITC/propidium iodide staining-based flow cytometric analysis (reference value: 98.9%). In kind it is functional.
Series [22] deals with MV4-11. Description: Induction of apoptosis in human MV4-11 cells assessed as necrotic cells at 1 uM after 48 hrs in presence of 0.3 uM RAPA by Annexin V-FITC/propidium iodide staining-based flow cytometric analysis (reference value: 0.17%). In kind it is functional.
Series [23] relates to MV4-11. Nature of the series: Induction of apoptosis in human MV4-11 cells assessed as necrotic cells at 1 uM after 48 hrs by Annexin V-FITC/propidium iodide staining-based flow cytometric analysis (reference value: 0.17%). In kind it is functional.
Series [24] can be described thus: Toxicity against NOD/SCID mouse xenografted with human MM1S cells assessed as mouse survival at 50 mg/kg, po qd administered for 10 days co-treated with 25 mg/kg RAPA. In kind it is organism-based. The following applies: in vivo, 240 h. The gist of the method: as §1

pIC50: −log10 of the molar value.

Sequence of Histone deacetylase 2 (Q92769 whole entry): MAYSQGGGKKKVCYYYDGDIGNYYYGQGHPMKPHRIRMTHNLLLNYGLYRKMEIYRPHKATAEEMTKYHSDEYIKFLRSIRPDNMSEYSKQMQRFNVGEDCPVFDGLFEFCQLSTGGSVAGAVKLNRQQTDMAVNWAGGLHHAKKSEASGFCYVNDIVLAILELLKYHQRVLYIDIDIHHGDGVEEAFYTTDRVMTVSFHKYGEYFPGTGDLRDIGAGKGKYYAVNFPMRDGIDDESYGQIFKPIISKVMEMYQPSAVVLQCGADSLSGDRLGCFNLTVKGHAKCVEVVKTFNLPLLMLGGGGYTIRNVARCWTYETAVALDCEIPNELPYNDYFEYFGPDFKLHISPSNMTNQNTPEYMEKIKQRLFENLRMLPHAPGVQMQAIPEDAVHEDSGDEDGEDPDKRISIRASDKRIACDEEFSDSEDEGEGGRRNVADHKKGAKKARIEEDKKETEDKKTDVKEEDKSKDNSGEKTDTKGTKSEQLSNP
Sequence of Polyamine deacetylase HDAC10 (Q969S8 whole entry): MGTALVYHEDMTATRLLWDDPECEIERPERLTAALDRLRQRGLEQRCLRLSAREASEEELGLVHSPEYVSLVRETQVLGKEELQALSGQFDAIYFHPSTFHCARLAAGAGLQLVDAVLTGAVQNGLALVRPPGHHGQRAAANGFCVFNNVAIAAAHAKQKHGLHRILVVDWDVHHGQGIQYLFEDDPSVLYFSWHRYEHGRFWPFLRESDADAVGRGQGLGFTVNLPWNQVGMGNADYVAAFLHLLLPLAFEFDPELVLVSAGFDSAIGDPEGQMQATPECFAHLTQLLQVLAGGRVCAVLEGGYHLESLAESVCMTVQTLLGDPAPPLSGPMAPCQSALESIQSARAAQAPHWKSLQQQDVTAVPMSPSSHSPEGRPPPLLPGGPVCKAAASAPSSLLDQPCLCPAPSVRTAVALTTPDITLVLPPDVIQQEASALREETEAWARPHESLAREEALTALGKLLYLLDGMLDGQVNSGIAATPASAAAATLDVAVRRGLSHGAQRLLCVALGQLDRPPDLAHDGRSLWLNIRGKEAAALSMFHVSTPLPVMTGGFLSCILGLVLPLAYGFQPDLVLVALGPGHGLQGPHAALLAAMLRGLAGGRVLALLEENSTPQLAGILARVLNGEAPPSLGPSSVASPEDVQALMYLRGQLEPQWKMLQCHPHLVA
Sequence of Histone deacetylase 8 (Q9BY41 whole entry): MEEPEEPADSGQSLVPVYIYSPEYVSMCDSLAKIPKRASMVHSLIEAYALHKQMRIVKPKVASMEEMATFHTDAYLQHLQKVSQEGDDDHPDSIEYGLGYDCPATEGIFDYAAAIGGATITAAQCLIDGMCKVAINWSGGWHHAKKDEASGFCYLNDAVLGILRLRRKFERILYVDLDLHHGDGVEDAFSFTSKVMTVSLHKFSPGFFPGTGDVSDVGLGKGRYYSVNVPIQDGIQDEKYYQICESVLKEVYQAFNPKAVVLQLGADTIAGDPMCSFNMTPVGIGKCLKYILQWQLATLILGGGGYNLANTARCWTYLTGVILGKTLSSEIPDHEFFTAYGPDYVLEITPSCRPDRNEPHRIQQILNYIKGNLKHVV

As a reminder, the pIC50 is −log10 of the IC50, conventionally taken in molar units. Usually inhibition stands for the percentage by which the read-out fell short of the control. For the molecule `Nc1ccc(-c2nc(N3CCOCC3)c3cnn(CCCCCCC(=O)NO)c3n2)cc1`, the pIC50 in [1] was 7.40; on Histone deacetylase 3, 8.38; on Histone deacetylase 1, 9.68; at Histone deacetylase 8, 7.45; with MM1.S [2], 7.72; in the series with Raji it was 8.15. Also, the pIC50 is 8.15 with HCT-116; 8.61 in [4]; 8.84 in series [5]; 8.80 on Histone deacetylase 2; 7.20 with MCF7. Besides, the figures for the inhibition in [3] and in series [6] were 16% and 95%, respectively.
Consider `O=C(CCCCCCC(=O)Nc1ccccc1)NO` [VORINOSTAT], for which the Activity in the series on MV4-11 [7] is recorded as 37%; in the series on MM1.S [8], 9.68%; in the series with MM1.S [9], 15%; in the series on MM1.S [10], 11.8%; with MM1.S [11] it was 3.04%; with MV4-11 [12], 17.1%. Besides, the Activity in the series with MV4-11 [13] is given as 37.9%; with MM1.S [14] it was 53.6%; in the series on MV4-11 [15] it was 18.6%; in the series with MV4-11 [16], 40%; with MM1.S [17] it was 29.7%; with MM1.S [18] it was 1.74%. For the same molecule, the Activity in the series on MV4-11 [19] is 42.4%; in [20], “Non-Toxic”; in the series with MM1.S [21], 75.4%; in the series on MV4-11 [22], 3.48%; in the series on MV4-11 [23] it was 3.51%; in [24], “Non-Toxic”.
